Measured values published in ChEMBL document CHEMBL1155937, “Substituted 3-((Z)-2-(4-nitrophenyl)-2-(1H-tetrazol-5-yl) vinyl)-4H-chromen-4-ones as novel anti-MRSA agents: synthesis, SAR, and in-vitro assessment” (Bioorg Med Chem Lett, 2008).
Values after ≈ are worked out from the molar mass of the structure shown.

Legend:
[1] = pKa of the compound; type: physicochemical
[2] = test system: Escherichia coli; test: Antibacterial activity against Escherichia coli ATCC 25922 after 24 hrs by twofold serial dilution method; type: functional; conditions: ATCC 25922, 24 h
In short: (§1)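 CLSI agar-dilution MIC on Mueller Hinton agar with serial twofold drug dilutions. About 10⁴ CFU applied per spot by multipoint inoculator. Incubated at 35 °C and growth scored at 24 h. DMSO served as solvent control. S. aureus ATCC 29213 was the QC strain. Twofold differences were confirmed by a third repetition, and the more frequent result was reported.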

[3] = test system: Staphylococcus aureus; test: Antibacterial activity against methicillin-resistant Staphylococcus aureus 032 after 24 hrs by twofold serial dilution method; type: functional
In short: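 Agar dilution MIC per CLSI on Mueller Hinton agar with serial twofold drug dilutions. About 10⁴ CFU applied per spot with a multipoint inoculator, incubated at 35 °C, and growth scored at 24 h. DMSO served as solvent control. Twofold discrepancies were confirmed by a third repetition, and the more frequent value was reported.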

[4] = test system: Staphylococcus aureus; test: Antibacterial activity against methicillin-sensitive Staphylococcus aureus ATCC 13709 Smith after 24 hrs by twofold serial dilution method; type: functional; in short: as §1
[5] = test system: Streptococcus pneumoniae; test: Antibacterial activity against Streptococcus pneumoniae ATCC 49619 after 24 hrs by twofold serial dilution method; type: functional; conditions: ATCC 49619, 24 h
In short: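 About 10⁴ CFU applied per spot. Incubated at 35 °C in 5% CO₂ and growth scored at 24 h. DMSO served as solvent control. Twofold differences were confirmed by a third repetition.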

[6] = test system: Enterococcus faecalis; test: Antibacterial activity against Enterococcus faecalis ATCC 29212 after 24 hrs by twofold serial dilution method; type: functional; conditions: ATCC 29212, 24 h; in short: as §1

Structure (SMILES) | pKa [1] | MIC [2] [mg/L] | MIC [3] [mg/L] | MIC [4] [mg/L] | MIC [5] [mg/L] | MIC [6] [mg/L]
O=c1c(-c2nnn[nH]2)coc2ccccc12 | 5.85 | – | – | – | – | –
O=c1c(/C=C(/c2ccc([N+](=O)[O-])cc2)c2nnn[nH]2)coc2ccc(Br)cc12 | – | > 32 | > 32 | > 32 | > 32 | > 32
Cc1cc2occ(/C=C(/c3ccc([N+](=O)[O-])cc3)c3nnn[nH]3)c(=O)c2cc1Cl | – | > 32 | 4 (≈ 9.76 µM) | 16 (≈ 39 µM) | 16 (≈ 39 µM) | 16 (≈ 39 µM)
O=c1c(/C=C(/c2ccc([N+](=O)[O-])cc2)c2nnn[nH]2)coc2ccc(Cl)cc12 | – | > 32 | > 32 | > 32 | > 32 | > 32
Cc1cc(C)c2occ(/C=C(/c3ccc([N+](=O)[O-])cc3)c3nnn[nH]3)c(=O)c2c1 | – | > 32 | 2 (≈ 5.14 µM) | 8 (≈ 20.5 µM) | 16 (≈ 41.1 µM) | 16 (≈ 41.1 µM)
O=c1c(/C=C(/c2ccc([N+](=O)[O-])cc2)c2nnn[nH]2)coc2c(Cl)cc(Cl)cc12 | – | > 32 | 2 (≈ 4.65 µM) | 16 (≈ 37.2 µM) | 1 (≈ 2.32 µM) | 8 (≈ 18.6 µM)
Cc1ccc2occ(/C=C(/c3ccc([N+](=O)[O-])cc3)c3nnn[nH]3)c(=O)c2c1 | – | > 32 | > 32 | 8 (≈ 21.3 µM) | > 32 | > 32
O=c1c(/C=C(/c2ccc([N+](=O)[O-])cc2)c2nnn[nH]2)coc2ccc(F)cc12 | – | > 32 | 0.5 (≈ 1.32 µM) | 8 (≈ 21.1 µM) | 0.5 (≈ 1.32 µM) | 4 (≈ 10.5 µM)
CC1(C)S[C@@H]2[C@H](NC(=O)[C@H](N)c3ccccc3)C(=O)N2[C@H]1C(=O)O [AMPICILLIN] | – | > 32 | > 32 | 0.25 (≈ 0.715 µM) | 0.06 (≈ 0.172 µM) | 0.5 (≈ 1.43 µM)
O=C(O)c1cn(C2CC2)c2cc(N3CCNCC3)c(F)cc2c1=O [CIPROFLOXACIN] | – | > 32 | > 32 | 0.12 (≈ 0.362 µM) | 2 (≈ 6.04 µM) | 0.5 (≈ 1.51 µM)
CC[C@H]1OC(=O)[C@H](C)[C@@H](O[C@H]2C[C@@](C)(OC)[C@@H](O)[C@H](C)O2)[C@H](C)[C@@H](O[C@@H]2O[C@H](C)C[C@H](N(C)C)[C@H]2O)[C@](C)(O)C[C@@H](C)C(=O)[C@H](C)[C@@H](O)[C@]1(C)O [ERYTHROMYCIN] | – | > 32 | > 32 | 0.5 (≈ 0.681 µM) | 0.12 (≈ 0.164 µM) | 2 (≈ 2.73 µM)
